Data reported in ChEMBL document CHEMBL2412986, “Design, synthesis and evaluation of novel 2-hydroxypyrrolobenzodiazepine-5,11-dione analogues as potent angiotensin converting enzyme (ACE) inhibitors” (Bioorg Med Chem, 2013).

Assays:
[1] = target: T1, Angiotensin-converting enzyme (Oryctolagus cuniculus) (UniProt P12822); assay: Inhibition of rabbit lung ACE assessed as hydrolysis of hippuryl-histidyl-leucine to hippuric acid and histidyl-leucine at 1 uM after 30 mins relative to control
T1 sequence (whole entry): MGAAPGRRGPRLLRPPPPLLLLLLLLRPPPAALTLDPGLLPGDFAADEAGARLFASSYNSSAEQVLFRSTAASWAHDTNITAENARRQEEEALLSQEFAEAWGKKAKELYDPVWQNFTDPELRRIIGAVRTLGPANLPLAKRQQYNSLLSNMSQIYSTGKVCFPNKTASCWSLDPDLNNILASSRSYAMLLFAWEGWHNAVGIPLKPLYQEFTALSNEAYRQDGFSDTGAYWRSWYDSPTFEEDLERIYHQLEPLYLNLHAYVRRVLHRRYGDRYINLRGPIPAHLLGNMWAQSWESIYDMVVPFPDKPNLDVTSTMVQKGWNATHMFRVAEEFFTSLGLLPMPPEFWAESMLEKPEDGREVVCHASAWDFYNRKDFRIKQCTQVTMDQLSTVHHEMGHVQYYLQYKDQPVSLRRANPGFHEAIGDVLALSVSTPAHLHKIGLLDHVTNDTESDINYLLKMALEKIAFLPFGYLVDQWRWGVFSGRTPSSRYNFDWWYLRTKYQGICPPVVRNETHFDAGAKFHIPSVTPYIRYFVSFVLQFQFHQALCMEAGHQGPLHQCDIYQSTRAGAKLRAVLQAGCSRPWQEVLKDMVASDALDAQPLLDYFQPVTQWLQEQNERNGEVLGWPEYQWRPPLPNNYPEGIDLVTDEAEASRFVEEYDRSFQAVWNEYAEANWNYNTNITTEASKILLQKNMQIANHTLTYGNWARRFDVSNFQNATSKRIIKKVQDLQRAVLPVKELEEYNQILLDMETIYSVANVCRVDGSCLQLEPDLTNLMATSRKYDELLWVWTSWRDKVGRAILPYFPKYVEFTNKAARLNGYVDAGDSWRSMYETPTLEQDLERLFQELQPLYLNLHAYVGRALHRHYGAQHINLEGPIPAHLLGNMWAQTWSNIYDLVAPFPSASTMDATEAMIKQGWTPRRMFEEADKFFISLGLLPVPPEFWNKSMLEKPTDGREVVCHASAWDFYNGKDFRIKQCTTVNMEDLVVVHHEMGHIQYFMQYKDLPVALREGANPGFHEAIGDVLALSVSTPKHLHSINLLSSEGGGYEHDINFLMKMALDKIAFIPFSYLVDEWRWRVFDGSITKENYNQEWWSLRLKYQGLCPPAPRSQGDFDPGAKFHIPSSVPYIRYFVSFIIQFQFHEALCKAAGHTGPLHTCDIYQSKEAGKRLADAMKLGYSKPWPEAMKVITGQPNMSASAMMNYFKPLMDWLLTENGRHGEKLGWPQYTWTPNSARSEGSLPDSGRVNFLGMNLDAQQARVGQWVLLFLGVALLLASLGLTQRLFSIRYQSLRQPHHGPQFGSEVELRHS
Summary of the method: (§1)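 Enzyme is the supernatant of rabbit lung acetone powder homogenized in 0.05 M sodium borate pH 8.2 with 0.3 M NaCl and 0.5% Triton X-100 at 4 °C, spun 15,000 rpm for 60 min. Reaction uses borate/NaCl buffer and 5 mM HHL stock, 30 min at 37 °C. Hippuric acid read colorimetrically at 410 nm, in triplicate. % inhibition = 100 − (A_test/A_control)×100. Single-point screen at 1.0 µM; IC₅₀ from plots of % inhibition against serial concentrations.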

HEK293 = assay: Cytotoxicity against HEK293 cells assessed as cell survival after 24 hrs by MTT assay; assay type: cell-based; settings: Homo sapiens, HEK293, 24 h
Summary of the method: (§2)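 HEK 293 (normal) and A549 (cancer) cells seeded at 1×10^4 cells/well in DMEM with 10% FBS, grown 24 h at 37 °C under CO₂, then exposed to compounds alongside vehicle control for 24 h. MTT (5 mg/mL, 10 µl) added for 4 h, formazan dissolved in DMSO, absorbance read at 540 nm. Survival relative to control cells; EC₅₀ by probit analysis.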

A549 = assay: Cytotoxicity against human A549 cells assessed as cell survival after 24 hrs by MTT assay; assay type: cell-based; settings: A549, 24 h; summary of the method: as §2
[2] = target: T2, Angiotensin-converting enzyme (Oryctolagus cuniculus, UniProt P12822); assay: Inhibition of rabbit lung ACE assessed as hydrolysis of hippuryl-histidyl-leucine to hippuric acid and histidyl-leucine after 30 mins; summary of the method: as §1
T2 sequence (P12822 whole entry): T1 sequence (whole entry)

[3] = Ratio of IC50 for rabbit lung ACE to IC50 for human A549 cells
[4] = Ratio of IC50 for rabbit lung ACE to IC50 for HEK293 cells

Compound `O=C(CN1C(=O)[C@@H]2C[C@@H](O)CN2C(=O)c2ccccc21)c1ccc(Br)cc1` has an inhibition [1] of 28%.

`CCOC(=O)CN1C(=O)[C@@H]2C[C@@H](O)CN2C(=O)c2ccccc21` showed an inhibition [1] of 28%.

`Nc1ccc(CN2C(=O)[C@@H]3C[C@@H](O)CN3C(=O)c3ccccc32)cc1` gave an inhibition [1] of 28%.

With `CCOC(=O)[C@H](CCc1ccccc1)N[C@H]1CCc2ccccc2N(CC(=O)O)C1=O` [BENAZEPRIL] the IC50 (HEK293) was 301 µM, the IC50 (A549) was 358 µM and the IC50 [2] was 0.212 µM.

Compound `CN1C(=O)[C@@H]2C[C@@H](O)CN2C(=O)c2ccccc21` has an inhibition [1] of 28%.

With `O=C1Nc2ccccc2C(=O)N2C[C@H](O)C[C@@H]12` the inhibition [1] was 57%.

`COc1ccc(CN2C(=O)[C@@H]3C[C@@H](O)CN3C(=O)c3ccccc32)cc1` gave an inhibition [1] of 28%.

In the case of `O=C1[C@@H]2C[C@@H](O)CN2C(=O)c2ccccc2N1Cc1cccc(Br)c1`, the “Ratio IC50” value [3] is reported as 1000, the “Ratio IC50” value [4] is reported as 1000 and the IC50 (HEK293) is reported as 398 µM. The IC50 (A549) was 400 µM, the IC50 [2] was 0.418 µM and the inhibition [1] was 86%.

For `O=C1[C@@H]2C[C@@H](O)CN2C(=O)c2ccccc2N1Cc1cc(F)cc(F)c1Cl`, the inhibition [1] was 28%.

In the case of `O=C1[C@@H]2C[C@@H](O)CN2C(=O)c2ccccc2N1Cc1ccc(Br)cc1`, the “Ratio IC50” value [3] is reported as 1000, the “Ratio IC50” value [4] is reported as 1000 and the IC50 (HEK293) is reported as 496 µM. The IC50 (A549) was 487 µM, the IC50 [2] was 0.658 µM and the inhibition [1] was 75%.

With `O=C1[C@@H]2C[C@@H](O)CN2C(=O)c2ccccc2N1Cc1cc(Br)cs1` the “Ratio IC50” value [3] was 1000, the “Ratio IC50” value [4] was 1000 and the IC50 (HEK293) was 281 µM. It also gave an IC50 (A549) of 361 µM, an IC50 [2] of 0.272 µM and an inhibition [1] of 80%.

In the case of `O=C1[C@@H]2C[C@@H](O)CN2C(=O)c2ccccc2N1Cc1cccc(Cl)c1`, the inhibition [1] is reported as 28%.

With `CC(=O)CN1C(=O)[C@@H]2C[C@@H](O)CN2C(=O)c2ccccc21` the inhibition [1] was 28%.

Compound `O=C(O)c1ccc(CN2C(=O)[C@@H]3C[C@@H](O)CN3C(=O)c3ccccc32)cc1` has an inhibition [1] of 28%.

`O=C1[C@@H]2C[C@@H](O)CN2C(=O)c2ccccc2N1Cc1cccc2c1oc1ccccc12` showed an inhibition [1] of 28%.

In the case of `COc1cccc(CN2C(=O)[C@@H]3C[C@@H](O)CN3C(=O)c3ccccc32)c1`, the inhibition [1] is reported as 28%.

With `CCOC(=O)[C@H](CCc1ccccc1)N[C@@H](C)C(=O)N1[C@H](C(=O)O)C[C@@H]2CCC[C@@H]21` [RAMIPRIL] the IC50 (HEK293) was 414 µM, the IC50 (A549) was 392 µM and the IC50 [2] was 0.253 µM.

In the case of `O=C(CN1C(=O)[C@@H]2C[C@@H](O)CN2C(=O)c2ccccc21)c1ccc(Cl)cc1`, the inhibition [1] is reported as 28%.

For `O=C1[C@@H]2C[C@@H](O)CN2C(=O)c2ccccc2N1Cc1c(F)c(F)c(F)c(F)c1F`, the inhibition [1] was 28%.

With `COc1cc(CN2C(=O)[C@@H]3C[C@@H](O)CN3C(=O)c3ccccc32)cc(OC)c1OC` the “Ratio IC50” value [3] was 1000, the “Ratio IC50” value [4] was 1000 and the IC50 (HEK293) was 331 µM. The IC50 (A549) was 419 µM, the IC50 [2] was 0.376 µM and the inhibition [1] was 91%.

With `O=C1[C@@H]2C[C@@H](O)CN2C(=O)c2ccccc2N1Cc1cc(F)cc(F)c1` the inhibition [1] was 28%.

`O=C1[C@@H]2C[C@@H](O)CN2C(=O)c2ccccc2N1Cc1ccc([N+](=O)[O-])c(Cl)c1` gave an inhibition [1] of 28%.

`O=C1[C@@H]2C[C@@H](O)CN2C(=O)c2ccccc2N1Cc1ccc([N+](=O)[O-])cc1` gave an inhibition [1] of 28%.

Compound `COC(=O)c1ccc(CN2C(=O)[C@@H]3C[C@@H](O)CN3C(=O)c3ccccc32)cc1` has an inhibition [1] of 28%.

`O=C1[C@@H]2C[C@@H](O)CN2C(=O)c2ccccc2N1Cc1ccc(Cl)c(F)c1` gave an inhibition [1] of 28%.

Compound `NCCCC[C@H](N[C@@H](CCc1ccccc1)C(=O)O)C(=O)N1CCC[C@H]1C(=O)O` [LISINOPRIL ANHYDROUS] has an IC50 (HEK293) of 443 µM, an IC50 (A549) of 307 µM and an IC50 [2] of 0.262 µM.
